Source: PubChem (several laboratories)
AP complement: alternative pathway complement inhibition, orthogonal assay | Human serum alternative complement pathway, LPS-coated ELISA, C3 deposition; tested in compound mixtures | inhibition, % at 5 µM | 0.08% of 62,000 active | AID 1235;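 active = inhibition above 30% in each of the two pooled mixtures holding the compound, so the lower value exceeds 30%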;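 also: 0% = serum in Mg-EGTA without compound and 100% = EDTA serum blank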
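Test system: human serum complement alternative pathway, C3 deposition onto LPS / Medium: Mg2+-EGTA GVB++ buffer containing human serum at 1:15 dilution / Probe or stimulus: Plate-bound LPS / Times: 1 h at 37 °C / Signal: ELISA with HRP anti-human C3 antibody, TMB substrate, absorbance 450 nm / Measure: percent inhibition / Repeats: two pool placements per compound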
RORA act: RORA (human) activation | P35398 | CHO-K1 Gal4-RORA LBD luciferase reporter, luminescence; percent increase over mock-subtracted basal signal | activation, % at 10 µM | 1.5% of 65,000 active;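 active = activation above the mean of all tested compounds plus 3 SD, cut at about 49% in these data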;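 also: 0% = DMSO-treated RORA cells and 100% = added signal equal to DMSO minus mock-transfected cells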
E coli RNAP: inhibitors of Escherichia coli RNA polymerase | P0A8V2 | E. coli RNA polymerase, fluorescence transcription assay | inhibition, %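 (tested at 10 µM)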 | 0.2% of 62,000 active | AID 559; in the data active = inhibition above about 20%;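 also: 0% = enzyme without compound and 100% = no enzyme blank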
Target sequence (P0A8V2 whole entry, looked up): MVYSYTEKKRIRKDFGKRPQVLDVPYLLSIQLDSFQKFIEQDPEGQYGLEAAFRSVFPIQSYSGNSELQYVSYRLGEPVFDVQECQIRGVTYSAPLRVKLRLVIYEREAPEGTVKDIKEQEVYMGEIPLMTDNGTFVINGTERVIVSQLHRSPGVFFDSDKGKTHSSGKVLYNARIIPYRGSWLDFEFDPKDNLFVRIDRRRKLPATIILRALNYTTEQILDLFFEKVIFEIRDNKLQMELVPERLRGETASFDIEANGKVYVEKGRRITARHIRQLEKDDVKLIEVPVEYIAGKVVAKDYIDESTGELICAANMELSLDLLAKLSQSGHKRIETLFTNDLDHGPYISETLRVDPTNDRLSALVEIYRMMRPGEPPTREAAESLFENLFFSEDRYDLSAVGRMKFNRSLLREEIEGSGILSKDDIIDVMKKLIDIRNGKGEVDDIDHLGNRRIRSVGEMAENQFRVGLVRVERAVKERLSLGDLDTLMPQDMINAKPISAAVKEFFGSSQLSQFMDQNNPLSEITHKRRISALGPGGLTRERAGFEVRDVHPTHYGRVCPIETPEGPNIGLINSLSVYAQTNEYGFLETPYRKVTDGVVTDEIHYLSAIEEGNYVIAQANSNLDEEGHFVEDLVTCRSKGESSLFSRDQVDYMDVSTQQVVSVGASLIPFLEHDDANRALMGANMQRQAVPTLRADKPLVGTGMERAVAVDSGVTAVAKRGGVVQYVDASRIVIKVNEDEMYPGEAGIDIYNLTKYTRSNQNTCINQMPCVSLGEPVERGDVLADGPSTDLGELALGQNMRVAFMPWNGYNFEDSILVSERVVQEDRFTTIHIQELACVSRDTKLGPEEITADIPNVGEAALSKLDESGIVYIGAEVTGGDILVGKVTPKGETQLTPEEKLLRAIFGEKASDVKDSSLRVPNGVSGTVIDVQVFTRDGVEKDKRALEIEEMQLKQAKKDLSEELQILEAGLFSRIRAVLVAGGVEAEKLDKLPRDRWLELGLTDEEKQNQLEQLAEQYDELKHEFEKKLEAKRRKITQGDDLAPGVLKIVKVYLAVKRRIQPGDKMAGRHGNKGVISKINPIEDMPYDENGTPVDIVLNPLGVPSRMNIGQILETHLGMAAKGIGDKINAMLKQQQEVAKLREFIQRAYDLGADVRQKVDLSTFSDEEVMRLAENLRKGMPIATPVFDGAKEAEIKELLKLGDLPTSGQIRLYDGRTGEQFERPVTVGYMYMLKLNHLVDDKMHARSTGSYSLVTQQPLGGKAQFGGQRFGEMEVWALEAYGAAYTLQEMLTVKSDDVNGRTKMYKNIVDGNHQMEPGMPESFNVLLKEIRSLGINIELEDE
HePTP inhibitor: human HePTP phosphatase inhibition; P35236; recombinant HePTP phosphatase activity, OD absorbance; inhibition, % at 20 µM; 0.64% of 110,000 active; AID 521; in the data active = inhibition above about 50%;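 also: plate controls were vehicle for no effect and reference inhibitor for full effect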
SF1 activator: activators of human nuclear receptor SF-1; activation, % at 10 µM; 1.9% of 65,000 active; CHO-K1 Gal4-SF-1 LBD luciferase reporter; % increase over DMSO SF-1-specific signal; Q13285;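 active = activation above the mean activation of all tested compounds plus 3 SD, cut at about 50% in these data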
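Material: Transient Gal4-SF-1 LBD reporter, CHO-K1 | Input: 4,000 cells/well | Dosing: One dose, 10 µM compound, 1% DMSO | Incubation: 20 h compound treatment, 37 °C | Detection: SteadyLite luciferase luminescence | Evaluation: Percent activation relative to DMSO median and mock-transfected background | Benchmarks: DMSO-treated SF-1-transfected cells as negative, DMSO-treated mock-transfected cells lacking SF-1 as background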
MMP13 inh: blocks human MMP13 activity; P45452; MMP-13 fTHP FRET cleavage, Mca fluorescence; inhibition, % at 4 µM; 0.07% of 65,000 active; AID 570;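 active = inhibition above the mean of compound-free control plate wells plus 3 SD, cut at about 14% in these data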;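 also: 0% = DMSO wells and 100% = wells with reference MMP-13 inhibitor after basal subtraction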
* hit, by the source's call; nt = no result given; ! = not active in a repeat. Rows were chosen to be rich in hits. Some 2.4% of all compounds tested hit in one or more screens of this group.

SMILES	AP complement	RORA act	E coli RNAP	HePTP inhibitor	SF1 activator	MMP13 inh
C=CCn1c(C)c(/C=C(/C#N)C(=O)Nc2ccc(OC)cc2)c2ccccc21	nt	nt	nt	6.0	nt	nt
COC(=O)C1C(=O)c2c([nH]c(C(=O)OC3CCCC3)c2C)CC1C (configuration not stated)	-1.6	49.4*	0.5	7.6	56.0*	6.1
CCC(C)C(=O)N1CCc2cc(-c3csc(N)n3)ccc21 (configuration not stated)	-23.9	18.9	-3.9	-9.0	41.2	3.7
Cn1c(=O)c2c(ncn2CC(=O)Nc2ncccn2)n(C)c1=O	nt	nt	nt	11.5	nt	nt
Cc1c(Cl)cccc1N=C1NC(=O)/C(=C/c2ccc(-c3ccccc3C(=O)O)o2)S1	nt	nt	nt	98.2*	nt	nt
O=C(N/N=C/c1ccccc1O)c1cnccn1	nt	nt	nt	104.3*	nt	nt
Cc1cccc(NC(=O)c2cc(N3CCOCC3)nc3ccccc23)c1	nt	-24.3	20.6*	5.2	-1.3	-14.2
CC(C)(C)C1CCc2[nH]c3ccccc3c(=O)c2C1 (configuration not stated)	12.7	97.8*	14.6	7.8	55.5*	-1.8
COc1ccc2c(c1OC)C(=O)OC2Nc1cccc([N+](=O)[O-])c1 (configuration not stated)	nt	nt	nt	5.7	nt	nt
Cc1cccc2nc(CSCc3ccco3)cn12	3.6	45.8	12.2	4.7	55.3*	-2.1
COc1ccc(C)cc1NC(=O)CSc1nnc(-c2ccc(Br)cc2)o1	3.2	8.0	9.0	4.3	-0.8	0.1
O=C(c1cccc([N+](=O)[O-])c1)c1ccc2c(c1)C(=O)NC2=O	nt	nt	nt	104.2*	nt	nt
CN(C)S(=O)(=O)c1ccc2nc(NC(=O)c3cccnc3)sc2c1	14.3	32.9	3.3	9.0	62.1*	2.3
Cc1ccc(C(=O)Oc2ccccc2C(=S)N2CCOCC2)cc1	nt	nt	nt	-6.3	nt	nt
O=C(CSc1ncn(-c2ccccc2)n1)c1cccs1	10.0	48.7*	8.6	-6.8	40.6	1.9
CCOC(=O)C1=C(C)N=C2SCC(=O)N2C1c1ccc(F)cc1 (configuration not stated)	nt	nt	nt	10.5	nt	nt
COc1cccc(-c2cc(C(=O)N3CCCCCC3)no2)c1	8.5	-19.8	4.8	11.2	-2.8	-0.8
O=C1C2ON(c3ccccc3)C(c3ccccc3)C2C(=O)N1Cc1ccccc1 (configuration not stated)	nt	nt	nt	8.0	nt	nt
COC(=O)c1ccc(Oc2cc(C)nc(SC)n2)cc1	-2.6	57.6*	6.6	-1.2	70.8*	3.1
O=C(N/N=C\c1ccc([N+](=O)[O-])o1)c1nc(-c2ccccc2)cc(-c2ccccc2)n1	nt	nt	nt	50.8*	nt	nt
COc1ccc(-n2c(SC)nc(O)c(Cc3ccccc3)c2=O)cc1	nt	nt	nt	-7.7	nt	nt
COCCNC(=O)C(=O)Nc1ccccc1F	nt	nt	nt	-3.0	nt	nt
C#CCSc1nc(-c2cccs2)ccc1C#N	-12.1	-0.6	-14.6	-2.7	12.4	-79.0
O=C1OC(c2ccc(Cl)cc2)=C/C1=C\c1ccco1	nt	nt	nt	50.8*	nt	nt
COc1ccc2c(c1)CCc1c(C(=O)NC3CCCCC3)noc1-2	15.3	33.9	-7.7	7.1	54.1*	7.6
SMILES	AP complement	RORA act	E coli RNAP	HePTP inhibitor	SF1 activator	MMP13 inh
COCc1cc(=O)n2[nH]c(-c3cccc(Br)c3)cc2n1	0.8	53.3*	3.3	1.2	47.7	-17.6
COCCNC(=O)CN(c1ccc(OC)c(Cl)c1)S(C)(=O)=O	nt	nt	nt	-18.8	nt	nt
COc1ccc(-n2c(COc3cccc(C)c3)nnc2SCC(=O)NCc2ccco2)cc1	1.4	-21.8	21.8*	6.2	-7.1	2.1
Cc1ccc2nc(Nc3ccc4[nH]c(=O)[nH]c4c3)c(-n3nc(C)cc3C)nc2c1	nt	58.8*	nt	nt	4.7	5.6
O=C(Cc1ccccc1)Nc1ccc(NC(=O)c2ccco2)nc1	-4.9	17.1	7.8	-6.7	59.3*	8.2
O=C1NC(=S)N(c2cccc(Br)c2)C(=O)/C1=C/c1ccc(-c2ccccc2C(=O)O)o1	nt	nt	nt	27.2	nt	nt
N#Cc1c(-c2ccc(Cl)cc2)cc(-c2ccccc2)[nH]c1=O	nt	nt	nt	-0.8	nt	nt
CCN1C(=O)/C(=C\c2ccc(-c3ccc([N+](=O)[O-])cc3)o2)SC1=S	nt	nt	nt	-19.1	nt	nt
COCCOC(=O)c1c(C)oc2ccc(OC(=O)c3ccc([N+](=O)[O-])o3)cc12	nt	nt	nt	4.7	nt	nt
Cc1cc(=O)[nH]c(Nc2nc3ccccc3o2)n1	nt	nt	nt	-8.6	nt	nt
O=C(O)c1cccc2c1NC(c1ccc([N+](=O)[O-])cc1)C1CC=CC21 (configuration not stated)	nt	nt	nt	103.1*	nt	nt
COc1ccc(OC(C)C(=O)Nc2ccc3c(c2)OCCO3)cc1 (configuration not stated)	nt	nt	nt	-4.3	nt	nt
CCOC(=O)N1N=C(c2ccc(F)cc2)CC1(O)C(F)(F)F (configuration not stated)	nt	nt	nt	7.0	nt	nt
COc1ccccc1/C=N/N1CCN(Cc2cccc3ccccc23)CC1	nt	nt	nt	-3.6	nt	nt
O=C(O)CCCN1C(=O)/C(=C\c2ccc(-c3ccc(Br)cc3)o2)SC1=S	nt	nt	nt	94.3*	nt	nt
CCOC(=O)/C=C/COc1ccc2oc(-c3ccccc3)c(C(=O)OCC)c2c1	nt	nt	nt	9.1	nt	nt
COc1ccc2nc(SCC(=O)N3CCNC3=O)[nH]c2c1	16.0	44.9	4.9	3.1	64.8*	4.0
CNc1nc(Nc2cccc([N+](=O)[O-])c2)nc(OCC(F)(F)F)n1	nt	nt	nt	104.7*	nt	nt
C=C(Br)Cn1c(CCC)nc2ccccc21	-6.0	-12.6	-1.4	101.6*!	-21.3	2.4
CC(=O)NC1C(=O)N=C(SCc2ccccc2)NC1=O (configuration not stated)	16.7	nt	-0.8	2.1	nt	nt
COc1cc(NC(=O)COc2cccc(Cl)c2)c(OC)cc1Cl	nt	nt	nt	-2.7	nt	nt
CCNc1nc(N)nc(Oc2ccc(C(=O)OC)cc2)n1	-3.4	55.7*	7.8	-1.6	44.5	5.5
Nc1c(Br)cc2oc(-c3ccccc3)nc2c1Br	nt	52.3*	-1.7	11.8	75.6*	1.7
O=C1CCCCCN1Cc1nnc(SCc2nc3ccccc3s2)n1-c1ccccn1	-3.4	60.7*	3.7	-5.6	78.7*	2.4
O=C(NCCc1ccccc1)c1ccncc1	9.7	30.4	12.0	11.5	20.7	0.6
SMILES	AP complement	RORA act	E coli RNAP	HePTP inhibitor	SF1 activator	MMP13 inh
COc1ccc(OC)c(Nc2ncnc3c2cnn3-c2cccc(C)c2)c1	nt	24.4	nt	nt	26.4	4.4
CC(C)=NNc1nnc2c(n1)[nH]c1ccccc12	nt	nt	nt	-7.9	nt	nt
COC(=O)CCCN1C(=O)/C(=C/c2ccc(OC)cc2)SC1=S	nt	nt	nt	7.9	nt	nt
CCCc1cc(=O)n2[nH]c(-c3ccccc3)cc2n1	nt	52.0*	nt	-8.4	68.5*	-37.2
CCOC(=O)CSc1nc2cc(OC)ccc2cc1C#N	-14.8	68.0*	4.4	-4.0	104.1*	-16.2
Cc1ccc2oc(Nc3nc(C)cc(C)n3)nc2c1	10.8	52.2*	-0.3	-2.1	21.9	0.0
CCOc1ccc(NCc2nnc(SCC(=O)Nc3cc(C)on3)n2-c2ccc(OC)cc2)cc1	12.3	-15.3	25.1*	7.8	-14.0	8.3
CSc1cccc(NC(=O)COc2ccccc2)c1	9.3	-13.1	3.5	1.6	0.9	1.7
CN(CCN(C)/N=C/c1ccc(N(C)C)cc1)/N=C/c1ccc(N(C)C)cc1	nt	nt	nt	-5.2	nt	nt
